Measured values from ChEMBL document CHEMBL3751738, “Structure-based design and biological evaluation of novel 2-(indol-2-yl) thiazole derivatives as xanthine oxidase inhibitors” (Bioorg Med Chem Lett, 2016).

Legend:
Rattus norvegicus = assay: Inhibition of oxonic acid-induced high uric acid level in Sprague-Dawley rat plasma at 10 mg/kg, po after 1 hr; assay type: functional
In short: (§1)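 Hyperuricemia was induced in male SD rats (about 200 g) with potassium oxonate 300 mg/kg i.p., suspended in 0.8% carboxymethylcellulose. One hour later compounds were dosed orally in PEG400:ethanol (2:1), and blood was taken 1 h post-dose for plasma uric acid. Inhibition was scaled with the normal group as 100% and the oxonate control as 0%. Statistics used ANOVA with Dunnett's post-test.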

[1] = Cmax in Sprague-Dawley rat at 10 mg/kg, po; assay type: ADME, organism-based; set-up: dose 10 mg/kg, route oral; settings: in vivo
In short: (§2)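 Single oral dose of 10 mg/kg given to SD rats. Plasma Cmax, Tmax, AUC0–last, AUC0–infinity and t1/2 were determined, n = 3.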

[2] = Inhibition of butter milk xanthine oxidase (unknown origin) assessed as initial velocity of uric acid formation pre-incubated for 3 mins by spectrophotometry analysis
In short: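 Buttermilk xanthine oxidase diluted to 0.05 U/mL in 50 mM phosphate buffer. Compounds at several concentrations were added in phosphate buffer containing 10% DMSO and pre-incubated 3 min at room temperature. The reaction was started with xanthine solution (200 µM as added). Uric acid formation was read at 293 nm, with the linear rate over 5 min taken as initial velocity. % inhibition was calculated against the no-inhibitor rate, and IC50 derived.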

[3] = Half life in rat liver microsomes; assay type: ADME
[4] = Plasma concentration in Sprague-Dawley rat at 10 mg/kg, po after 1 hr; assay type: ADME, organism-based; in short: as §1
[5] = Half life in Sprague-Dawley rat at 10 mg/kg, po; assay type: ADME, organism-based; settings: in vivo; in short: as §2
[6] = Tmax in Sprague-Dawley rat at 10 mg/kg, po; assay type: ADME, organism-based; settings: in vivo; in short: as §2
[7] = AUC (0 to last) in Sprague-Dawley rat at 10 mg/kg, po; assay type: ADME, organism-based; set-up: dose 10 mg/kg, route oral, time 0 - last; settings: in vivo; in short: as §2
[8] = AUC (0 to infinity) in Sprague-Dawley rat at 10 mg/kg, po; assay type: ADME, organism-based; set-up: dose 10 mg/kg, route oral, time infinity; settings: in vivo; in short: as §2

SMILES	IC50 [2] [nM]	half-life [3] [h]	inhibition in vivo at 10 mg/kg (Rattus norvegicus) [%]	other results
Cc1nc(-c2cc3cc(OC4CCCC4)cc(C#N)c3[nH]2)sc1C(=O)O	5.7	2.07	2.3	Cmax [1]: 720 ng/mL
Oc1ncnc2[nH]ncc12 [ALLOPURINOL]	3740	–	–	–
Cc1nc(-c2cc3cc(OCc4ccccc4)ccc3[nH]2)sc1C(=O)O	522	–	–	–
Cc1nc(-c2cc3cc(Oc4ccccc4)cc(Br)c3[nH]2)sc1C(=O)O	17	1.52	–	–
Cc1nc(-c2cc3ccc(OCC(C)C)cc3[nH]2)sc1C(=O)O	481	–	–	–
Cc1nc(-c2cc3cc(NCc4ccccc4)cc(C#N)c3[nH]2)sc1C(=O)O	9.3	1.5	–	–
N#Cc1cc(-c2n[nH]c(-c3ccncc3)n2)ccn1 [TOPIROXOSTAT]	5.3	–	–	–
Cc1nc(-c2cc3cc(NC4CCCC4)cc(C#N)c3[nH]2)sc1C(=O)O	9.4	2.96	–	Cmax [1]: 300 ng/mL
Cc1nc(-c2cc3cc(Oc4ccccc4)cc(Cl)c3[nH]2)sc1C(=O)O	14.3	4.69	–	–
Cc1nc(-c2cc3cc(CNS(C)(=O)=O)cc([N+](=O)[O-])c3[nH]2)sc1C(=O)O	3.6	14.6	0	concentration at 1 h [4]: 17 ng/mL
COc1cc([N+](=O)[O-])c2[nH]c(-c3nc(C)c(C(=O)O)s3)cc2c1	7	0.402	4	concentration at 1 h [4]: 100 ng/mL
Cc1nc(-c2cc3cc(OC(C)C)cc([N+](=O)[O-])c3[nH]2)sc1C(=O)O	5.1	4.13	43	half-life [5]: 3.45 h; Tmax [6]: 0.42 h; Cmax [1]: 4940 ng/mL; AUC(0-t) [7]: 8230 ng·h/mL; AUC(0-inf) [8]: 13100 ng·h/mL
Cc1nc(-c2cc3cc(Oc4ccccc4)cc([N+](=O)[O-])c3[nH]2)sc1C(=O)O	15.9	4.03	7.1	Cmax [1]: 3200 ng/mL

Further molecules by falling IC50 [2], results first:

IC50 [2] [nM]	half-life [3] [h]	SMILES	inhibition in vivo at 10 mg/kg (Rattus norvegicus) [%]	other results
2200	–	COc1ccc2cc(-c3nc(C)c(C(=O)O)s3)[nH]c2c1	–	–
792	–	COc1ccc2[nH]c(-c3nc(C)c(C(=O)O)s3)cc2c1	–	–
233	1.94	Cc1nc(-c2cc3cc(Oc4ccccc4)ccc3[nH]2)sc1C(=O)O	–	–
209	1.61	Cc1nc(-c2cc3cc(OCC(C)C)ccc3[nH]2)sc1C(=O)O	–	–
31.8	–	Cc1nc(-c2cc3cc(N)cc(C#N)c3[nH]2)sc1C(=O)O	–	–
8.9	3.67	Cc1nc(-c2cc3cc(Oc4ccccc4)cc(C#N)c3[nH]2)sc1C(=O)O	–	–
6.9	2.51	Cc1nc(-c2cc3cc(N4CCCCC4)cc(C#N)c3[nH]2)sc1C(=O)O	–	Cmax [1]: 740 ng/mL
6.1	2.17	Cc1nc(-c2cc3cc(OC(C)C)cc(C#N)c3[nH]2)sc1C(=O)O	19	Cmax [1]: 3750 ng/mL
3.1	–	Cc1nc(-c2ccc(OCC(C)C)c(C#N)c2)sc1C(=O)O [FEBUXOSTAT]	60	–
